Measurements pooled from the literature.
Lines come from different studies, so protocols differ.
Effect on: enzyme activity
Action: inhibitor
KIT: Mast/stem cell growth factor receptor Kit (KIT, Homo sapiens, UniProt P10721)
PIK3CD: Phosphatidylinositol 4,5-bisphosphate 3-kinase catalytic subunit delta isoform (PIK3CD, Homo sapiens, UniProt O00329)

SMILES | target | test | conditions | IC50 [nM]
CN(C)CCNC(=O)c1ccc(-c2nc3ccc4[nH]ncc4c3c3c2CCCCC3)c(F)c1 | KIT |  |  | 249
O=C1C(=Nc2ccc(Cl)cc2)c2ccccc2N1Cc1ccc([N+](=O)[O-])cc1 | PIK3CD | ADP detection |  | 30.5
O=C1Nc2ccc(I)cc2/C1=C/c1cc(Br)c(O)c(Br)c1 | Casein kinase II subunit alpha (CSNK2A1, Homo sapiens, UniProt P68400) |  |  | 319
C=CC(=O)Nc1cccc(Oc2nc(Nc3ccc(N4CCN(C)CC4)cc3)nc3ccoc23)c1 | Tyrosine-protein kinase BTK (BTK, Homo sapiens, UniProt Q06187) |  |  | < 0.254
COc1cc(N=C2C(=O)Nc3ccccc32)cc(OC)c1 | PIK3CD | ADP detection |  | 48.3
CN(C)C(=O)c1cc2cnc(Nc3ccc(-c4cccc5c(=O)cc(N6CCOCC6)oc45)c(F)c3)nc2n1C1CCCC1 | PIK3CD | radiometric |  | 40.5
CN(C)CCNC(=O)c1ccc(-c2nc3ccc4[nH]ncc4c3c3c2CCCC3)cc1 | KIT |  |  | > 1000
CN(C)C(=O)c1cc2cnc(Nc3ccc(-c4cccc5c(=O)cc(N6CCOCC6)oc45)cn3)nc2n1C1CCCC1 | PIK3CD | radiometric |  | 2390
O=C1C(=Nc2ccc(Cl)cc2Br)c2ccccc2N1Cc1ccc([N+](=O)[O-])cc1 | PIK3CD | ADP detection |  | 50.9
CN(C)C(=O)c1cc2cnc(Nc3cc(C(F)(F)F)c(-c4cccc5c(=O)cc(N6CCOCC6)oc45)cn3)nc2n1C1CCCC1 | PIK3CD | radiometric |  | 95
Cc1cccc(N=C2C(=O)Nc3ccccc32)c1 | PIK3CD | ADP detection |  | 88.9
Cc1n[nH]c2ccc3nc(-c4ccc(C(=O)NCCN(C)C)cc4)c4c(c3c12)CCCC4 | KIT |  |  | 208
CN(C)C(=O)c1cc2cnc(Nc3cncc(-c4ccc5c(=O)cc(N6CCOCC6)oc5c4)c3)nc2n1C1CCCC1 | PIK3CD | radiometric |  | 137
COc1c(Cl)cccc1Nc1c(-c2ccncc2OC[C@@H]2COCCO2)[nH]c2c1C(=O)NCC2 | Receptor tyrosine-protein kinase erbB-4 (ERBB4, Homo sapiens, UniProt Q15303) | TR-FRET |  | 13.9
CN(C)C(=O)c1cc2cnc(Nc3cccc4c(=O)cc(N5CCOCC5)oc34)nc2n1C1CCCC1 | PIK3CD | radiometric |  | > 10000
COc1ccccc1N1CCN(C(=O)c2cccc(S(=O)(=O)n3cncn3)c2)CC1 | Prostaglandin reductase 2 (Homo sapiens, UniProt Q8N8N7) |  | lysate | 176
CCc1ccc(N=C2C(=O)Nc3ccccc32)cc1 | PIK3CD | ADP detection |  | 455
Cc1n[nH]c2ccc3nc(-c4ccc(C(=O)NCCN(C)C)cc4F)c4c(c3c12)CCCCC4 | KIT |  |  | 261
CC(C)c1cccc(C(C)C)c1N=C1C(=O)N(Cc2cccc(Cl)c2)c2ccccc21 | PIK3CD | ADP detection |  | 238
CN(C)C(=O)c1cc2cnc(Nc3ccc(-c4ccc5c(=O)cc(N6CCNCC6)oc5c4)cc3)nc2n1C1CCCC1 | PIK3CD | radiometric |  | 9500
